INS-1E rescue = rescue of cytokine-induced death in INS-1E beta cells; INS-1E cytokine-induced death, ATP luminescence, 48 h; normalised: neutral wells 0, positive control 100; protection from cytokine-induced ATP loss, % at 10 µM; 20,000 compounds, 0.1% hits; AID 488910;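 active = mean replicate protection from cytokine-induced ATP loss at least 50% and at least 75% of replicates each reaching 50%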
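Assay system – rat INS-1E insulinoma cell line · Quantity – 8000 cells per well · Buffer or medium – RPMI without phenol red, 5% FBS · Schedule – 48 h co-treatment, 10 min post-lysis read · Technique – luminescent ATP assay (CellTiter-Glo)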
A1 apoptosis 2 = A1 inhibition read as caspase activation; MEF A1-2A-BIM cells, caspase-Glo luminescence, 3 h; percent of clofoctol response, DMSO zero; caspase activation, % (test concentration not listed); 24,000 tested, under 10 active; AID 2465; in the data active = caspase activation above about 5.9%
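Evaluation: Caspase-3/7 activity from luminescence increase | Assay system: A1-2A-BIM mouse embryonic fibroblasts | Quantity: 2500 MEF cells/well | Medium: RPMI-1640 plus 10% FBS | Detection: Caspase-Glo 3/7 luminescence, 1 h at room temperature | Dosing: 50 nL compound per well, pinned | Timing: Cells settled overnight, compound exposure 3 h at 37 °C, 5% CO2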
T cruzi HTS = intracellular Trypanosoma cruzi inhibition; intracellular Trypanosoma cruzi in host cells, plate reader; activity score (inhibition), % at 5.01 µM; 22,000 compounds, 4.9% hits; AID 651903; in the data active = activity score above about 55%;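 note: parasites and compound incubated about four days before reading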
A number is an active result. Many of the other results were omitted from the sample, so hits are more common in it than they were.

For COc1ccc(S(=O)(=O)N(C)C[C@H]2Oc3ccc(NS(=O)(=O)c4ccc(C)cc4)cc3CC(=O)N([C@@H](C)CO)C[C@H]2C)cc1 the results were INS-1E rescue inactive and T cruzi HTS inactive.
Screening COc1ccc(CN(C)C[C@H]2Oc3ccc(NC(=O)Nc4cccc5ccccc45)cc3CC(=O)N([C@@H](C)CO)C[C@@H]2C)cc1 returned A1 apoptosis 2 inactive.
Screening C[C@@H]1CN([C@@H](C)CO)C(=O)Cc2cc(NS(=O)(=O)c3cccs3)ccc2O[C@@H]1CN(C)Cc1ccc(C(=O)Nc2ccccc2N)cc1 returned INS-1E rescue inactive, A1 apoptosis 2 inactive and T cruzi HTS 62.5.
`O=C(CCCCCCC(=O)N/N=C/c1ccoc1)NO` gave A1 apoptosis 2 inactive.
C[C@@H]1CN([C@@H](C)CO)C(=O)c2cccc(NC(=O)CCCCCC(=O)Nc3ccccc3N)c2O[C@H]1CN(C)S(=O)(=O)c1ccc(F)cc1 was read as INS-1E rescue inactive and T cruzi HTS inactive.
Screening C[C@@H]1CCCCO[C@@H](CN(C)S(=O)(=O)c2ccccc2)[C@@H](C)CN([C@H](C)CO)C(=O)c2cc(NC(=O)Nc3ccc(C(F)(F)F)cc3)ccc2O1 returned INS-1E rescue inactive, A1 apoptosis 2 inactive and T cruzi HTS 69.
`C[C@H](CO)N1C[C@H](C)[C@@H](CN(C)Cc2ccc(C(F)(F)F)cc2)OCc2cnnn2CCCC1=O` gave A1 apoptosis 2 inactive and T cruzi HTS 60.6.
`COc1cc(Cl)c(/C=N/NC(=O)c2cccc(C(=O)NO)c2)c(Cl)c1OC` gave INS-1E rescue inactive, A1 apoptosis 2 inactive and T cruzi HTS inactive.
Screening O=C(CCCCCCC(=O)Nc1ccccc1O)N/N=C/c1cccc(OCCO)c1 returned INS-1E rescue inactive, A1 apoptosis 2 inactive and T cruzi HTS inactive.
`C[C@@H]1CN([C@H](C)CO)C(=O)Cc2cc(NC(=O)Nc3cccc4ccccc34)ccc2O[C@H]1CN(C)CC1CCCCC1` gave INS-1E rescue inactive and T cruzi HTS 68.5.
For C[C@@H]1CCCCO[C@H](CN(C)C(=O)Nc2ccc(C(F)(F)F)cc2)[C@@H](C)CN([C@H](C)CO)C(=O)c2cc(NC(=O)c3ccccc3)ccc2O1 the results were INS-1E rescue inactive and T cruzi HTS 59.
`COC(=O)CCCCCCC(=O)N=NC=C1C=CN(O)C=C1` gave INS-1E rescue inactive and T cruzi HTS inactive.
Screening C[C@@H]1CCCCO[C@H](CN(C)Cc2ccc(Cl)c(Cl)c2)[C@@H](C)CN([C@H](C)CO)C(=O)c2cc(NS(=O)(=O)c3ccc(Cl)cc3)ccc2O1 returned INS-1E rescue inactive, A1 apoptosis 2 inactive and T cruzi HTS 64.
For C[C@H](CO)N1C[C@H](C)[C@@H](CN(C)C(=O)Nc2ccc(F)cc2)Oc2c(NC(=O)Nc3ccc(C(F)(F)F)cc3)cccc2C1=O the results were INS-1E rescue inactive, A1 apoptosis 2 inactive and T cruzi HTS inactive.
`C[C@@H]1CN([C@@H](C)CO)C(=O)Cc2cc(NC(=O)Cc3cn(C)c4ccccc34)ccc2O[C@H]1CN(C)Cc1ccc(Cl)c(Cl)c1` gave A1 apoptosis 2 inactive.
For C[C@H]1CN([C@@H](C)CO)C(=O)c2cc(N(C)C)ccc2O[C@H]1CN(C)Cc1ccc(C(=O)Nc2ccccc2N)cc1 the results were INS-1E rescue inactive and T cruzi HTS inactive.
For C[C@H]1CN([C@@H](C)CO)C(=O)c2cccc(NC(=O)c3nc4ccccc4s3)c2O[C@H]1CN(C)S(=O)(=O)c1cccs1 the results were INS-1E rescue inactive, A1 apoptosis 2 inactive and T cruzi HTS inactive.
For Cc1noc(C)c1S(=O)(=O)Nc1ccc2c(c1)CC(=O)N([C@H](C)CO)C[C@@H](C)[C@H](CN(C)Cc1ccc(-c3ccccc3)cc1)O2 the results were INS-1E rescue inactive, A1 apoptosis 2 inactive and T cruzi HTS 57.9.
For O=C(CCCCC(=O)N/N=C/c1cccnc1Cl)NO the results were INS-1E rescue inactive and T cruzi HTS inactive.
C[C@@H]1CCCCO[C@H](CN(C)C(=O)c2ccccc2)[C@@H](C)CN([C@@H](C)CO)C(=O)c2cc(NC(=O)Nc3ccc(C(F)(F)F)cc3)ccc2O1 was read as A1 apoptosis 2 inactive.
`C[C@@H]1CN([C@H](C)CO)C(=O)c2cccc(NC(=O)c3nc4ccccc4s3)c2O[C@H]1CN(C)Cc1ccc2c(c1)OCO2` gave INS-1E rescue inactive, A1 apoptosis 2 inactive and T cruzi HTS inactive.
For O=C(N/N=C/c1cc(Br)cs1)c1ccccc1O the results were INS-1E rescue inactive, A1 apoptosis 2 inactive and T cruzi HTS inactive.
Screening Cc1ccc(S(=O)(=O)Nc2ccc3c(c2)C(=O)N([C@H](C)CO)C[C@H](C)[C@H](CN(C)S(=O)(=O)c2ccccc2)O3)cc1 returned A1 apoptosis 2 inactive and T cruzi HTS 74.4.
For Cc1ccc(S(=O)(=O)N(C)C[C@H]2Oc3ccc(NS(=O)(=O)c4ccc(Cl)cc4)cc3C(=O)N([C@@H](C)CO)C[C@@H]2C)cc1 the results were INS-1E rescue inactive and T cruzi HTS inactive.
For C[C@@H]1CN([C@@H](C)CO)C(=O)c2cccc(NC(=O)c3nc4ccccc4s3)c2O[C@H]1CN(C)Cc1ccc(C(F)(F)F)cc1 the results were INS-1E rescue inactive, A1 apoptosis 2 inactive and T cruzi HTS 64.
`Clc1nc(NC2CCN(Cc3ccccc3)CC2)c2cc(Br)ccc2n1` gave A1 apoptosis 2 inactive.
For C[C@@H]1CN([C@@H](C)CO)C(=O)Cc2cc(NS(=O)(=O)c3ccc(F)cc3)ccc2O[C@@H]1CN(C)Cc1ccc(Oc2ccccc2)cc1 the results were INS-1E rescue inactive and T cruzi HTS 75.
For Cc1ccc(O)c(/C=N/NC(=O)c2ccccn2)c1 the results were INS-1E rescue inactive and T cruzi HTS inactive.
Screening C[C@H](CO)N1C[C@H](C)[C@H](CN(C)Cc2ccc(C(=O)Nc3ccccc3N)cc2)Oc2ccc(NC(=O)Nc3ccc(C(F)(F)F)cc3)cc2C1=O returned INS-1E rescue inactive, A1 apoptosis 2 inactive and T cruzi HTS inactive.
`C[C@H]1CN([C@@H](C)CO)C(=O)Cc2cc(NS(=O)(=O)c3ccc(Cl)cc3)ccc2O[C@H]1CN(C)Cc1ccccc1` gave INS-1E rescue inactive and T cruzi HTS 76.
For COc1cc(/C=N/NC(=O)c2ccccn2)ccc1O the results were INS-1E rescue inactive, A1 apoptosis 2 inactive and T cruzi HTS inactive.
Screening O=C(NO)c1cccc(C(=O)N/N=C/c2cccc3ccccc23)c1 returned INS-1E rescue inactive, A1 apoptosis 2 inactive and T cruzi HTS inactive.
Screening C[C@H](CO)N1C[C@H](C)[C@@H](CN(C)Cc2ccc(-c3ccccc3)cc2)OCc2cnnn2CCCC1=O returned T cruzi HTS 65.4.
Cc1ccsc1/C=N/NC(=O)CCCCCCC(=O)NO was read as A1 apoptosis 2 inactive.
For Cc1ccc(S(=O)(=O)Nc2ccc3c(c2)C(=O)N([C@H](C)CO)C[C@H](C)[C@H](CN(C)S(=O)(=O)c2ccc(Cl)cc2)O3)cc1 the results were T cruzi HTS 47.4.
